Compounds with a hit are over-represented: about 2.1% of the library has one in this group of screens.
APJ antagonist = blocks the human apelin receptor APJ; inhibition, % at 20 µM; P35414; 0.32% of 330,000 active; CHO-K1 APJ beta-arrestin complementation, luminescence; AID 2521;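 active = inhibition above about 40% at 20 µM, limit read from the data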;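 note: cells challenged with 10 nM apelin-13 agonist together with compound; plate controls were apelin-13 plus DMSO wells for no effect and DMSO wells lacking apelin-13 for full effect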
CCR6 antagonist = antagonists of human CCR6 receptor; inhibition, % at 20 µM; 0.49% of 340,000 active; P51684; CHO-K1 CCR6 PathHunter beta-arrestin, luminescence, CCL20-stimulated;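 active = compounds whose inhibition of the agonist-driven luminescence signal at 20 µM reaches about 50%, limit read from the data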;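 note: cells stimulated with CCL20 at 14 nM final; plate controls were DMSO with CCL20 for no effect and DMSO without agonist for full effect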
Target sequence (P51684 whole entry, looked up): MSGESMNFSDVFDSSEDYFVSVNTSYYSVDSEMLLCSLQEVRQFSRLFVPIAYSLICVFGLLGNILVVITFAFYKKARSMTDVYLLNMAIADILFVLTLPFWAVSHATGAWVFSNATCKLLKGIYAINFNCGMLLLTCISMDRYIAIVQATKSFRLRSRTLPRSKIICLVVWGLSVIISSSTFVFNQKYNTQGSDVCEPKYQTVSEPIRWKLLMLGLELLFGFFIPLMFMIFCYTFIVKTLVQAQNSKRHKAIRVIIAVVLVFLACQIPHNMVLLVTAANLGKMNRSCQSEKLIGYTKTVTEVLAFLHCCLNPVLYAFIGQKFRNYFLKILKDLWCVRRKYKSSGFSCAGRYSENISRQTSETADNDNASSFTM
HTR2A ag = activates the mouse 5-HT2A serotonin receptor. P35363. CHO-K1 mHTR2A beta-arrestin complementation, luminescence; percent of 30 µM serotonin response. activation, % at 7.6 µM. 0.66% of 360,000 active;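 active = activation above a run cutoff, the mean activation of all tested compounds plus 3 SD, cut at about 14% in these data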;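 note: 0% = plate median of compound wells and 100% = 30 µM serotonin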
CXCR6 inh = CXCR6 (human) receptor inhibition | CHO-K1 PathHunter CXCR6 beta-arrestin, luminescence | AID 602244 | inhibition, % at 20 µM | 0.36% of 360,000 active; in the data active = inhibition above about 34%, passing the limit was not always enough;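 note: antagonist mode with CXCL16 agonist at 10 nM final; 0% = 10 nM CXCL16 with DMSO and 100% = unstimulated wells without agonist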
APJ ag = activates the human apelin receptor APJ; CHO-K1 APJ PathHunter beta-arrestin, luminescence; 0% DMSO wells, 100% apelin; activation, % at 20 µM; 0.11% of 330,000 active; AID 2520;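 active = activation more than six SD over the plate average, tested at 20 µM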;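 note: 0% = DMSO alone and 100% = apelin-13 at 10 nM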
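Test system: CHO-K1 APJ beta-arrestin complementation cell line | Compound: Single test compound dose, 20 µM final, 1% DMSO | Incubation: Compound 90 min 25 °C, reagent 1 h | Measured by: beta-gal luminescence | Read-out basis: APJ–arrestin association signal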
EBI2 antag = antagonists of human EBI2 receptor. P32249. EBI2 beta-arrestin recruitment, luminescence, 7a,25-OHC stimulated. inhibition, % at 5 µM. 0.81% of 360,000 active. AID 651636; in the data active = inhibition above about 38%;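 note: enzyme fragment complementation signal reports receptor beta-arrestin coupling in cells; 0% = agonist plus DMSO wells and 100% = wells without agonist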
Target sequence (P32249 whole entry, looked up, the tested form may be a part): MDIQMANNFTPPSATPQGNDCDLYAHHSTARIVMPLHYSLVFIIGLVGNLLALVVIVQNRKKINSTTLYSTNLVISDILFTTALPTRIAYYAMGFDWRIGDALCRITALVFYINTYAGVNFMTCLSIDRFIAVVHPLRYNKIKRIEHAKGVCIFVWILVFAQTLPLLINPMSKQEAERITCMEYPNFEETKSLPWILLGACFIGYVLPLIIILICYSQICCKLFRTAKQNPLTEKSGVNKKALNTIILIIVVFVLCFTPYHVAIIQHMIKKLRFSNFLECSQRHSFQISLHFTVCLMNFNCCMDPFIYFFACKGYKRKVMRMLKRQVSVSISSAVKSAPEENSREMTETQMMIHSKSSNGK
APJ antag confirm = confirmation of human APJ apelin receptor antagonists | shares compounds with APJ antagonist | APJ beta-arrestin recruitment, luminescence, antagonist mode | inhibition, % at 20 µM | 66% of 950 active | AID 2766; in the data active = inhibition above about 50%
* marks the source's active call; other numbers are inactive results; . = not tested or not shown.

SMILES | APJ antagonist | CCR6 antagonist | HTR2A ag | CXCR6 inh | APJ ag | EBI2 antag | APJ antag confirm
COc1ccc(NC(=S)NNc2ccc(S(=O)(=O)Nc3ccccc3C(=O)O)cc2[N+](=O)[O-])cc1 | 55.6* | 68.5* | -1.7 | 43.2* | -10.9 | 20.6 | 100.1*
COc1ccc(CN2C(=O)C(C)Nc3ncnc(N4CCN(c5ccccc5)CC4)c32)cc1 (centres undefined) | 68.1* | 80.2* | -21.1 | 68.1* | -11.8 | 32.8 | 115.2*
Cc1ccc(F)c(S(=O)(=O)NC(=O)C2(C)CCN2C(=O)Cc2ccccc2Cl)c1 (centres undefined) | . | . | -1.1 | -1.2 | . | -5.4 | .
CCN1C(=O)/C(=C2\C=Cc3ccccc3N2CC)SC1=S | 43.5* | 84.1* | -1.1 | 56.8* | -5.9 | 25.2 | 100.2*
COc1ccc(S(=O)(=O)NNc2nc(C)cc(C)n2)cc1[N+](=O)[O-] | 61.6* | 32.0 | -1.0 | 22.5 | -29.2 | 11.9 | 114.2*
Cn1c(=O)c2c(ncn2Cc2nnc(N)s2)n(C)c1=O | 3.5 | 5.8 | -3.3 | 6.1 | 0.9 | -14.1 | .
O=[N+]([O-])c1ccc(/C=N/Nc2ccc3ccccc3c2)o1 | 67.0* | 63.5* | -10.2 | 41.8* | -9.0 | 2.2 | 80.6*
CCN(CC)S(=O)(=O)c1ccc(C(=O)NCC(=O)NCCCc2ccccc2)cc1 | 0.8 | 16.8 | -2.4 | -1.4 | 1.3 | 11.7 | .
COc1cc(OC)cc(C(=O)N[C@H](C(=O)OCC(=O)c2c[nH]c3ccccc23)C(C)C)c1 | -7.8 | 2.5 | -1.3 | 3.5 | 0.0 | 29.7 | .
NNc1nc(-c2ccccc2)cc(-c2ccccc2)n1 | 96.6* | 62.7* | -5.8 | 45.0* | -11.4 | 14.9 | 121.7*
CCC(CC)NC(=O)CN(c1ccccc1OC)S(=O)(=O)c1cccs1 | 15.6 | 5.1 | -3.8 | 6.1 | -2.6 | 4.5 | .
COC(=O)CNC(=O)C1CC(=O)N(CCc2ccc(F)cc2)C1 (centres undefined) | 13.1 | 0.8 | -1.2 | 7.1 | -2.9 | -0.7 | .
O=C(CSc1nnc2ncccn12)Nc1cccc2ccccc12 | 0.1 | 3.1 | -6.4 | 10.6 | -5.0 | -8.5 | .
CSc1cccc(N=C2C(=O)Nc3ccccc32)c1 | 44.9* | 54.4* | 0.6 | 33.8 | -10.0 | -0.8 | 110.5*
COc1ccc(S(=O)(=O)Oc2ccc3ccccc3c2)cc1 | -7.7 | 4.5 | 1.5 | 5.9 | -1.9 | -5.2 | .
CC(=O)Nc1cccc(-c2ccnc3c2CC(C(=O)NCCC(F)(F)F)O3)c1 (centres undefined) | . | . | -0.8 | -2.3 | . | -4.8 | .
Cc1csc(-c2cc(C(=O)NCc3ccc(F)cc3)n[nH]2)c1 | . | . | -6.6 | -0.6 | . | -10.4 | .
O=C(CS(=O)c1ccc(C(F)(F)F)cc1[N+](=O)[O-])Oc1ccccc1 (centres undefined) | 14.6 | 12.8 | 1.9 | 3.7 | 16.5 | -11.4 | .
O=C(O)CC(NNC(=O)c1ccccc1)C(=O)Nc1ccc([N+](=O)[O-])cc1 (centres undefined) | 15.3 | 6.6 | 0.4 | -1.8 | -2.2 | -4.1 | .
COc1cccc(N=Nc2ccc3cccnc3c2O)c1 | 61.2* | 41.5 | -5.0 | 20.7 | -10.1 | 32.0 | 60.6*
CCCCN1C(=O)C(=O)N(CC(=O)N2CCc3ccccc32)C1=O | 2.6 | -13.1 | -1.3 | -0.1 | 6.3 | -8.2 | .
Cc1ccc(C(=O)COC(=O)CNS(=O)(=O)c2ccccc2)cc1[N+](=O)[O-] | 48.2* | 80.2* | -4.9 | 18.1 | -16.1 | 8.8 | 86.3*
Cc1ccc(OCc2nc3c4c(ncn3n2)-c2ccccc2CC42CCCC2)cc1 | 18.2 | 14.2 | -0.8 | 5.6 | -3.1 | 25.4 | .
COC(=O)C1=C(\O)CCCC/C=C\1C(=O)O | . | 4.0 | 9.1 | 6.6 | . | -2.7 | .
CCOC(=O)Cc1nnc(NC(=O)CSc2nncn2C)s1 | 6.8 | 1.5 | -2.2 | -0.2 | 2.4 | 0.3 | .
SMILES | APJ antagonist | CCR6 antagonist | HTR2A ag | CXCR6 inh | APJ ag | EBI2 antag | APJ antag confirm
CCC[C@@H](CN1CCC[C@H]1CN1C(N)=NC[C@H]1CC(C)C)N1C[C@@H](Cc2ccccc2)N(CCc2ccc(Cl)c(Cl)c2)C1=N | 41.6* | 17.5 | -1.9 | 5.8 | 4.6 | -4.9 | 56.6*
CC(C)(C)c1cnnn1-c1ccc(C=O)cc1 | 7.1 | -12.4 | 1.2 | -7.5 | -1.3 | -7.0 | .
N#CC(c1ccccc1O)N1N=C(c2ccccc2)CC1c1ccccc1 (centres undefined) | 66.7* | 54.5* | 0.9 | 35.8 | -9.4 | 12.3 | 32.2
O=[N+]([O-])c1cccc(/C=N/Nc2nc(NCc3ccccc3)nc(N3CCOCC3)n2)c1O | 75.8* | 107.0* | -26.9 | 95.1* | -9.6 | 75.8* | 124.2*
Cc1ccc(C(=O)CNc2cccc([N+](=O)[O-])c2)cc1 | 54.7* | 22.3 | -1.6 | 13.3 | -4.2 | 22.5 | 39.1
CNC(=O)c1ccc(Nc2nnc(-c3ccc(O)cc3)c3ccccc23)cc1 | 6.0 | 7.5 | -3.3 | 1.5 | -2.0 | -6.0 | .
O=[N+]([O-])c1ccc(N/N=C/c2c[nH]c3ccccc23)c(S(=O)(=O)Nc2ccc(Cl)cc2)c1 | 44.1* | 45.8 | 1.4 | 35.4 | -8.1 | 26.5 | 91.4*
N#C/C(=C/c1ccc(-c2ccc(S(N)(=O)=O)cc2)o1)C(=O)Nc1ccccc1 | -47.2 | -0.6 | -1.5 | 6.3 | 8.4 | -22.8 | .
Cc1c(Cl)cccc1NC(=O)CSC(N)=O | 21.6 | 6.8 | 1.1 | 1.3 | 0.7 | 13.9 | .
CCOC(=O)c1cnc2c(cnn2C)c1NCCC(O)C(F)(F)F (centres undefined) | 48.0* | 9.5 | -1.7 | 4.1 | -0.1 | -5.8 | 33.2
COc1ccc(N=Nc2ccc(O)c3ncccc23)cc1 | 45.7* | 38.2 | -4.8 | 23.4 | -8.8 | 12.1 | 83.6*
CCCc1nc2ccc(C)cn2c1Cc1ccc(OC)cc1C | . | . | 2.0 | 7.6 | . | -0.2 | .
Cc1ccc(NC(=O)Cn2nnc(C(=O)Nc3ccc(C)c(C)c3)c2N)cc1 | 54.9* | 2.3 | 5.7 | 7.6 | 0.3 | 2.1 | 36.7
O=C(Nc1ccc(Cl)cc1)c1ccc(-c2ccccn2)s1 | 13.3 | 5.5 | -2.2 | -12.3 | -0.2 | 11.3 | .
Cc1cc(C)c(C)c(/C=C(/C#N)C(N)=S)c1C | 41.9* | 29.3 | 2.1 | 13.3 | -7.9 | 5.7 | 36.2
COC(=O)C1(Cc2cc(-c3ccccc3)no2)CCN(C(=O)OC(C)(C)C)CC1 | 6.8 | 9.3 | 2.9 | 0.6 | -3.6 | -10.7 | .
O=C(CCCSc1nc2ccccc2c(=O)[nH]1)c1ccccc1 | 12.9 | 3.4 | -2.5 | 0.6 | -1.3 | 9.5 | .
Cc1cc(C)c(S(=O)(=O)/N=C2\C=C(NS(=O)(=O)c3ccccc3)C(=O)c3ccccc32)c(C)c1 | 29.1 | 37.7 | 5.7 | 31.1 | -5.0 | 9.0 | .
O=[N+]([O-])c1ccc(O)c(-c2nc(-c3ccccc3)c(-c3cccs3)[nH]2)c1 | 41.5* | 45.5 | 7.6 | 28.2 | -5.7 | -9.0 | 54.0*
O=C(CCc1ccco1)CCc1ccco1 | . | 16.4 | -0.3 | 9.6 | . | -7.1 | .
Cc1ccc(C(=O)COC(=O)CNC(=O)Cc2ccccc2)cc1[N+](=O)[O-] | 45.2* | 68.4* | 4.7 | 26.5 | -10.3 | -1.7 | 62.1*

Bioassay records (PubChem BioAssay)
